Laboratory results published in PMC10568112 (Journal of Pharmaceutical Analysis, 2023).
Read-outs that look alike come from different tables or passages of the source.

Assays:
[1] = tested on: carboxylesterase of gut microbiota; format: in vitro ADME, Balb/c mice; conditions: for inhibition rate of tyrosol production: 120 min, SNZ 10 μg/mL, vs control group
How it was run: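 Gut bacteria incubations were set up as for the microbial metabolism assay, with test compound at a final 10 μg/mL. The carboxylesterase inhibitor BNPP was added at 1, 5 or 10 mM; cultures without BNPP served as control. Incubation was at 37 °C for 0, 15, 30, 60, 90 and 120 min. Inhibition of tyrosol production at 120 min was expressed relative to control.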

[2] = Pharmacokinetics after oral SNZ in tumor mice and PGF tumor mice; format: in vivo, Balb/c mice; conditions: oral SNZ 109.2 mg/kg
[3] = Tissue distribution after oral SNZ in tumor bearing mice; format: in vivo, Balb/c mice; conditions: 20 min after oral SNZ 109.2 mg/kg; for tissues in which the metabolite is distributed: tumor mice
How it was run: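 Three tumour-bearing mice per group, conventional or PGF, were fasted overnight and dosed orally at 109.2 mg/kg. After 20 min they were anaesthetised with 20% urethane and PBS-perfused. Organs and tumour were homogenised in 3 volumes of PBS. 100 μL homogenate was mixed with 300 μL methanol containing glipizide (100 ng/mL), vortexed 1 min and centrifuged at 14,000 rpm for 10 min. Supernatant was analysed by HPLC-MS/MS.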

[4] = Pharmacokinetics after oral SNZ in normal Balb/c mice and pseudo-germfree; format: in vivo; conditions: oral SNZ 109.2 mg/kg; for Cmax / half-life / Tmax: Balb/c, mouse, po, 109.2 mg/kg; for Cmax / half-life / Tmax / AUC(0−t) / AUC(0−∞): plasma, mean
[5] = tested on: gut microbiota (intestinal bacteria incubation system); test: Metabolism of SNZ by intestinal bacteria in vitro; format: in vitro ADME, Balb/c mice; conditions: SNZ 10 μg/mL; for course of metabolite content in intestinal bacteria incubation: 0-2 h
How it was run: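 Contents of male Balb/c intestine were mixed 1:30 (w/v) in anaerobic medium, kept under N2 and pre-incubated 30 min at 37 °C. Test compound was present at a final 10 μg/mL, and inactivated bacteria medium served as negative control. Shaking at 37 °C, 200 rpm was done in two separate runs: 0, 1, 2, 6, 12 and 24 h, then 0, 15, 30, 60, 90 and 120 min. Parent and metabolite contents were followed over time.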

[6] = tumor mice (column head Normal), plasma, mean
[7] = PK parameters in PGF could not be fitted

SMILES: O=[N+]([O-])c1ccc(OP(=O)(O)Oc2ccc([N+](=O)[O-])cc2)cc1 [BNPP, bis-p-nitrophenyl phosphate]
- effect on metabolic rate of SNZ by gut microbiota ([1]; BNPP 0, 1, 5 and 10 mM): inhibited in a dose-dependent manner
- inhibition rate of tyrosol production ([1]; BNPP 1 mM): 81.5%
- inhibition rate of tyrosol production ([1]; BNPP 5 mM): 93.1%
- inhibition rate of tyrosol production ([1]; BNPP 10 mM): 100.0%
- prolongation of SNZ metabolism compared with control group ([1]; BNPP 10 mM, within 120 min): approximately 60 min

SMILES: OC[C@H]1O[C@@H](OCCc2ccc(O)cc2)[C@H](O)[C@@H](O)[C@@H]1O [Salidroside, salidroside]
- Cmax ([2]; Balb/c, mouse, plasma, po, 109.2 mg/kg, cmax, PGF tumor mice, mean): 75 ng/mL
- half-life ([2]; Balb/c, mouse, plasma, po, 109.2 mg/kg, t1/2, PGF tumor mice, mean): 20.4 min
- Tmax ([2]; Balb/c, mouse, plasma, po, 109.2 mg/kg, tmax, PGF tumor mice, mean): 18 min
- AUC(0−t) ([2]; PGF tumor mice, plasma, mean): 2207.64 µg/L/min
- AUC(0−∞) ([2]; PGF tumor mice, plasma, mean): 2452.12 µg/L/min
- AUC(0−t) [2, 6]: 22373.93 µg/L/min
- AUC(0−∞) [2, 6]: 23773.54 µg/L/min
- amount detected in tumor tissue of tumor mice compared with PGF tumor mice [3]: a large amount
- tissues in which the metabolite is distributed [3]: liver, kidney, stomach, small intestine, etc.
- Cmax ([4]; PGF mice): 82.7 ng/mL
- Cmax ([4]; normal Balb/c mice): 257 ng/mL
- half-life ([4]; t1/2, PGF mice): 14.2 min
- half-life ([4]; t1/2, normal Balb/c mice): 90.8 min
- Tmax ([4]; PGF mice): 16 min
- Tmax ([4]; normal Balb/c mice): 44 min
- AUC(0−t) ([4]; PGF mice): 3079.01 µg/L/min
- AUC(0−∞) ([4]; PGF mice): 3205.99 µg/L/min
- AUC(0−t) ([4]; normal Balb/c mice): 33814.78 µg/L/min
- AUC(0−∞) ([4]; normal Balb/c mice): 36004.16 µg/L/min
- course of metabolite content in intestinal bacteria incubation [5]: gradually decreased
- highest peak concentration of metabolite in intestinal bacteria incubation ([5]; peak at 15 min): 3.29 µg/mL

SMILES: OCCc1ccc(O)cc1 [Tyrosol, tyrosol]
- plasma exposure in tumor mice compared with PGF tumor mice [2, 7]: significantly higher
- AUC(0−t) [2, 6]: 8918.61 µg/L/min
- AUC(0−∞) [2, 6]: 9833.89 µg/L/min
- amount detected in tumor tissue of tumor mice compared with PGF tumor mice [3]: a large amount
- tissues in which the metabolite is distributed [3]: liver, kidney, stomach, small intestine, heart, spleen, lung, colon, and other organs and tissues
- Cmax ([4]; normal Balb/c mice): 126 ng/mL
- half-life ([4]; t1/2, normal Balb/c mice): 110 min
- Tmax ([4]; normal Balb/c mice): 36 min
- AUC(0−t) ([4]; normal Balb/c mice): 13158.45 µg/L/min
- AUC(0−∞) ([4]; normal Balb/c mice): 13944.89 µg/L/min
- plasma concentration in PGF mice compared with normal group [4, 7]: lower than that in the normal group
- course of metabolite content in intestinal bacteria incubation [5]: increased gradually with incubation time
